Test results: ChEMBL document CHEMBL1152300, “Ligand specificity of constitutive androstane receptor as probed by induced-fit docking and mutagenesis” (J Med Chem, 2008)
One block for each compound: values may come before it.

How the values were obtained:
[1] = target: T1, Nuclear receptor subfamily 1 group I member 3 (Mus musculus, UniProt O35627); assay: Activation of wild type mouse CAR expressed in HEK293 cells at 10 uM by mammalian one-hybrid assay; conditions: hek293, 10 µM
T1 sequence (O35627 whole entry): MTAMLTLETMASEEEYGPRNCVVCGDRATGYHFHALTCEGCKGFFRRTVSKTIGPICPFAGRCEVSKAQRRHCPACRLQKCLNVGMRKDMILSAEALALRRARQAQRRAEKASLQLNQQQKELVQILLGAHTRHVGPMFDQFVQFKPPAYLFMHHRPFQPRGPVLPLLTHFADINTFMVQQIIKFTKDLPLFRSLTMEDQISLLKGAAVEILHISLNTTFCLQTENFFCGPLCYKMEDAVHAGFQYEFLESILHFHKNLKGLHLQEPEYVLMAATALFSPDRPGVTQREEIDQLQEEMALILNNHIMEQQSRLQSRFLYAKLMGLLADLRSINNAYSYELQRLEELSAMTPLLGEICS

[2] = target: T2, Nuclear receptor subfamily 1 group I member 3 (Mus musculus, UniProt O35627, F171A); conditions: HEK293, mouse
T2 sequence (O35627 whole entry F171A): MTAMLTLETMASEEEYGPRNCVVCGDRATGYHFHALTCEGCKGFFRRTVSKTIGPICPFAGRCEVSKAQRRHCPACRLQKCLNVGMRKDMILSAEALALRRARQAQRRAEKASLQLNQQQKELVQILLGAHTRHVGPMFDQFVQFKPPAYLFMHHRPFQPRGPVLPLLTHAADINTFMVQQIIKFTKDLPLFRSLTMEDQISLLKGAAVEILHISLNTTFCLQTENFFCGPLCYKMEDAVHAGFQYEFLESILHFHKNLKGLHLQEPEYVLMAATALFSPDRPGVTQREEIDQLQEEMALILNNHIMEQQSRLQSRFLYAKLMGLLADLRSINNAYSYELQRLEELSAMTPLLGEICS

[3] = target: T3, Nuclear receptor subfamily 1 group I member 3 (Mus musculus, UniProt O35627, F171L); assay: Effect on nuclear co-repressor receptor binding to mouse CAR F171L mutant […] at 1 uM by yeast two-hybrid assay; assay type: cell-based; conditions: read-out: Activity
T3 sequence (O35627 whole entry F171L, the tested form may be a part): as the sequence (O35627 whole entry F171A) above, with A171L counted along it
Summary of the method: (§1)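 Yeast expressing wild-type or mutant mouse CAR LBD plus NCoR, selected on SD plates lacking leucine and tryptophan. Pooled colonies treated with DMSO or compound for 3.5 h. β-Galactosidase activity normalized to cell density. Reference is 10 µM androstenol (=100). Mean ± SD of two independent determinations, each in triplicate.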

[4] = target: T4, Nuclear receptor subfamily 1 group I member 3 (Mus musculus, UniProt O35627, I252L); assay: Enhancement of steroid receptor coactivator 1 binding to mouse CAR I252L mutant […] at 1 uM by yeast two-hybrid assay; assay type: cell-based
T4 sequence (O35627 whole entry I252L, the tested form may be a part): as the sequence (O35627 whole entry F171A) above, with A171F, I252L counted along it
Summary of the method: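 Yeast two-hybrid assay. Yeast co-expressing wild-type or mutant mouse CAR LBD and the SRC-1 partner were selected on SD plates lacking leucine and tryptophan. Random colonies were pooled and amplified, then treated with DMSO or test chemical for 3.5 h. β-galactosidase activity was normalized to cell density and set relative to wild-type mCAR + SRC-1 with DMSO (=100). Mean ± standard deviation of two determinations, each in triplicate.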

[5] = target: T5, Nuclear receptor subfamily 1 group I member 3 (Mus musculus, UniProt O35627, T350M); assay: Decrease in mouse CAR T350M mutant activation expressed in HEK293 cells at 1 uM by mammalian one-hybrid assay; assay type: cell-based; conditions: read-out: Activity
T5 sequence (O35627 whole entry T350M, the tested form may be a part): as the sequence (O35627 whole entry F171A) above, with A171F, T350M counted along it
Summary of the method: (§2)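 GAL4 DBD fused to mouse CAR LBD (residues 118-358), wild type or point mutant, cotransfected with UASx4-tk-luc reporter and pCMVβ into HEK293 cells. Cells cultured with DMSO (0.1% v/v) or compound (final 1, 2 or 10 µM). Lysed 24 h post-transfection. Luciferase normalized to β-galactosidase, expressed relative to empty GAL4 vector (=1.0). Mean ± SD, three independent experiments.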

[6] = target: Nuclear receptor subfamily 1 group I member 3 (Mus musculus, UniProt O35627, H213A); assay: Effect on steroid receptor co-activator 1 binding to mouse CAR H213A mutant […] at 1 uM by yeast two-hybrid assay; assay type: cell-based; conditions: read-out: Activity
Chain of Nuclear receptor subfamily 1 group I member 3 (Mus musculus, UniProt O35627, H213A) (O35627 whole entry H213A): as the sequence (O35627 whole entry F171A) above, with A171F, H213A counted along it
Summary of the method: as §1, with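 “SRC-1,” for “NCoR,”, “wild-type CAR + SRC-1 with DMSO” for “10 µM androstenol”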

[7] = target: T5, Nuclear receptor subfamily 1 group I member 3; assay: Decrease in steroid receptor coactivator 1 binding to mouse CAR T350M mutant […] at 1 uM by yeast two-hybrid assay; assay type: cell-based; conditions: read-out: Activity
Summary of the method: as §1, with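 “SRC-1,” for “NCoR,”, “wild-type CAR + SRC-1 with DMSO” for “10 µM androstenol”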

[8] = target: Nuclear receptor subfamily 1 group I member 3 (Mus musculus, UniProt O35627, Y336A); conditions: HEK293, mouse, read-out: Activity
Chain of Nuclear receptor subfamily 1 group I member 3 (Mus musculus, UniProt O35627, Y336A) (O35627 whole entry Y336A): as the sequence (O35627 whole entry F171A) above, with A171F, Y336A counted along it

[9] = target: T6, mouse CAR (NR1I3), wild type (Mus musculus, UniProt O35627); assay: Decrease in wild type mouse CAR activation expressed in HEK293 cells at 10 uM by mammalian one-hybrid transactivation assay; assay type: cell-based; conditions: HEK293 cells expressing wild type mouse CAR, read-out: Activity
T6 sequence (O35627 whole entry): T1 sequence (O35627 whole entry)
Summary of the method: as §2

[10] = target: Nuclear receptor subfamily 1 group I member 3 (Mus musculus, UniProt O35627, T350A); assay: Activation of mouse CAR T350A mutant expressed in HEK293 cells at 10 uM by mammalian one-hybrid assay; assay type: cell-based; conditions: hek293, 10 µM
Chain of Nuclear receptor subfamily 1 group I member 3 (Mus musculus, UniProt O35627, T350A) (O35627 whole entry T350A): as the sequence (O35627 whole entry F171A) above, with A171F, T350A counted along it
Summary of the method: as §2

[11] = target: T4, Nuclear receptor subfamily 1 group I member 3; assay: Enhancement of steroid receptor coactivator 1 binding to mouse CAR I252L mutant […] at 2 uM by yeast two-hybrid assay; assay type: cell-based
Summary of the method: (§3)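 Yeast two-hybrid: yeast expressing wild-type or mutant mouse CAR LBD plus SRC-1 or NCoR, selected on SD medium lacking Leu and Trp. Pooled colonies treated with DMSO or test chemical for 3.5 h. β-Galactosidase normalized to cell density. SRC-1 reference: wild-type + DMSO = 100. NCoR reference: 10 µM androstenol = 100. Mean ± SD, two independent determinations, each in triplicate.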

[12] = target: T2, Nuclear receptor subfamily 1 group I member 3; assay: Effect on steroid receptor co-activator 1 binding to mouse CAR F171A mutant […] at 2 uM by yeast two-hybrid assay; assay type: cell-based; conditions: read-out: Activity
Summary of the method: as §3

[13] = target: T7, Nuclear receptor subfamily 1 group I member 3 (Mus musculus, UniProt O35627, N175A); assay: Enhancement of steroid receptor co-activator 1 binding to mouse CAR N175A mutant […] at 2 uM by yeast two-hybrid assay; assay type: cell-based
T7 sequence (O35627 whole entry N175A): as the sequence (O35627 whole entry F171A) above, with A171F, N175A counted along it
Summary of the method: as §3

[14] = target: T5, Nuclear receptor subfamily 1 group I member 3; assay: Effect on steroid receptor coactivator 1 binding to mouse CAR T350M mutant […] at 2 uM by yeast two-hybrid assay; assay type: cell-based; conditions: read-out: Activity
Summary of the method: as §3

[15] = target: T5, Nuclear receptor subfamily 1 group I member 3; assay: Decrease in nuclear co-repressor receptor binding to mouse CAR T350M mutant […] at 2 uM by yeast two-hybrid assay; assay type: cell-based; conditions: read-out: Activity
Summary of the method: as §3

[16] = target: T3, Nuclear receptor subfamily 1 group I member 3; assay: Decrease in mouse CAR F171L mutant activation expressed in HEK293 cells at 2 uM by mammalian one-hybrid assay; assay type: cell-based; conditions: read-out: Activity
Summary of the method: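 GAL4-DBD fused to mouse CAR LBD (residues 118-358), wild-type or point mutant, cotransfected with UASx4-tk-luc reporter and pCMVβ into HEK293 cells. Cells were exposed to final 1 µM, 2 µM or 10 µM test chemical, or 0.1% v/v DMSO, for 24 h after transfection. Luciferase was normalized to β-galactosidase and set against empty GAL4 vector (=1.0). Mean ± standard deviation, three independent experiments.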

[17] = target: T7, Nuclear receptor subfamily 1 group I member 3; assay: Decrease in steroid receptor coactivator 1 binding to mouse CAR N175A mutant […] at 10 uM by yeast two-hybrid assay; assay type: cell-based; conditions: read-out: Activity
Summary of the method: as §1, with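 “SRC-1,” for “NCoR,”, “wild-type CAR + SRC-1 with DMSO” for “10 µM androstenol”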

[18] = target: T3, Nuclear receptor subfamily 1 group I member 3; conditions: HEK293, mouse

SMILES: Clc1cnc(Oc2ccc(Oc3ncc(Cl)cc3Cl)cc2)c(Cl)c1
- activity at 1 µM [3]: < 50%
- Activity [4]: >= 50%
- inhibition at 1 µM [5]: 50%
- activity at 1 µM [6]: < 50%
- inhibition at 1 µM [7]: ≥ 50%

SMILES: C[C@]12CC[C@@H](O)C[C@@H]1CC[C@@H]1[C@@H]2CC[C@]2(C)C=CC[C@@H]12 [ANDROSTENOL]
- inhibition at 10 µM [8]: < 50%
- inhibition at 10 µM [9]: > 60%
- Activity [10]: < 50%

SMILES: COc1ccc(C(c2ccc(OC)cc2)C(Cl)(Cl)Cl)cc1 [METHOXYCHLOR]
- inhibition at 10 µM [17]: ≥ 50%
- activity at 10 µM [18]: < 50%

Results, then the compound that gave them:

- Activity [1]: 40%
SMILES: COc1ccc(C(=O)CCCc2ccccc2)cc1

- activity at 10 µM [2]: < 50%
SMILES: COc1ccccc1CC(CC(=O)Cc1ccccc1)OC (stereo not drawn)

- Activity [11]: >= 50%
- activity at 2 µM [12]: < 50%
- Activity [13]: >= 50%
- activity at 2 µM [14]: < 50%
- inhibition at 2 µM [15]: ≥ 50%
- inhibition at 2 µM [16]: 50%
SMILES: Clc1ccccc1C(c1ccccc1)(c1ccccc1)n1ccnc1 [CLOTRIMAZOLE]
